Measurements as given in ChEMBL document CHEMBL2157928, “Diarylheptanoid glycosides from Tacca plantaginea and their effects on NF-κB activation and PPAR transcriptional activity” (Bioorg Med Chem Lett, 2012).

Columns and labels:
Type in all cases: cell-based
[1] = (§1) Inhibition of NF-kappaB expressed in human HepG2 cells assessed as inhibition of TNFalpha-induced luciferase activity preincubated for 1 hr followed by TNFalpha challenge measured after 1 hr by reporter gene assay
Summary of the method: (§2)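 HepG2 cells transfected with an NF-κB-luciferase reporter were pretreated with compound at 0.1, 1 and 10 µM, then stimulated with TNF-α at 10 ng/mL. Sulfasalazine at 10 µM served as positive control. Luciferase activity was read. Data are mean ± SD (n = 3), with Dunnett's multiple comparison test, and IC50 was derived from the dose–response.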

[2] = target: Peroxisome proliferator-activated receptor (Homo sapiens) (UniProt P37231+Q07869+Q03181); experiment: (§3) Transactivation of PPAR transfected in human HepG2 cells after 20 hrs by luciferase reporter gene assay
[3] = target: T1, Peroxisome proliferator-activated receptor (Homo sapiens, UniProt P37231+Q07869+Q03181); experiment: as §3
T1 sequence (P37231 whole entry): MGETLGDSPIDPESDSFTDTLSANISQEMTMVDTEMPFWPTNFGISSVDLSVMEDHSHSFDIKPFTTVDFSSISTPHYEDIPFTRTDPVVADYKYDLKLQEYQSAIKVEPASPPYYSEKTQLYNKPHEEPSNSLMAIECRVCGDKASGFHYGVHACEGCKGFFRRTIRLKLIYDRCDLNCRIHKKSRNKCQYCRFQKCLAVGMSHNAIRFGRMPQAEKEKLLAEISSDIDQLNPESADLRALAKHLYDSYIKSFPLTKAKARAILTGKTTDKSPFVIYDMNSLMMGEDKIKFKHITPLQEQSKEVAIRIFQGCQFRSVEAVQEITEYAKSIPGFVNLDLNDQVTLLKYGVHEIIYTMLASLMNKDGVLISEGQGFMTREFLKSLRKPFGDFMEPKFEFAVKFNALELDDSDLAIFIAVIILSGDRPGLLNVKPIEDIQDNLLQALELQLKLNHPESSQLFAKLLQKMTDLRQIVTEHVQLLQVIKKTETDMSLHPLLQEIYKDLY
T1 sequence (Q07869 whole entry): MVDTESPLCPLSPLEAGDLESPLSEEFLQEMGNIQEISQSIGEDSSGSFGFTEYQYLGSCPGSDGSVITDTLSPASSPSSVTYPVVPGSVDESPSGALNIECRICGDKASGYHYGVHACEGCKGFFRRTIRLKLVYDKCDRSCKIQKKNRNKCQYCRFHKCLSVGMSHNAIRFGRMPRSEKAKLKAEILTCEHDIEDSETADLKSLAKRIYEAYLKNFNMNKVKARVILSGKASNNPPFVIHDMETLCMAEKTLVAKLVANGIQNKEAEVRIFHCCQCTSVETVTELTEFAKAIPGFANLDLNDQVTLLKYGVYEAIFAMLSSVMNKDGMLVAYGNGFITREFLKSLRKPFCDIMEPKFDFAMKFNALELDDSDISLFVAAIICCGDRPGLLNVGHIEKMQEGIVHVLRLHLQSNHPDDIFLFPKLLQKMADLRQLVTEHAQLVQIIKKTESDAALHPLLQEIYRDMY
T1 sequence (Q03181 whole entry): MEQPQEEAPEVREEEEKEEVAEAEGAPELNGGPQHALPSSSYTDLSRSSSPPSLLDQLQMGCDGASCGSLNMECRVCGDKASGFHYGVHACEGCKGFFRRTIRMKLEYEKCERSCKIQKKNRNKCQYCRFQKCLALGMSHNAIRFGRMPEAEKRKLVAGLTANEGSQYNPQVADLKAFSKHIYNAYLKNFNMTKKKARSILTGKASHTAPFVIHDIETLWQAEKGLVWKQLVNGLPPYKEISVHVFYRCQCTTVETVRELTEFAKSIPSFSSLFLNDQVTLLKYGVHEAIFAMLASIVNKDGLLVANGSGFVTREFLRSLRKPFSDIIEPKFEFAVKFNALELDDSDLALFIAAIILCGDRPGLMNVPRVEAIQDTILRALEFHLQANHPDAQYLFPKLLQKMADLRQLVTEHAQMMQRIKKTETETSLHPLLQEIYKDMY

[4] = target: T2, Peroxisome proliferator-activated receptor alpha (Homo sapiens) (UniProt Q07869); experiment: Transactivation of GAL4-fused PPARalpha ligand binding domain transfected in human HepG2 cells at 10 uM after 20 hrs by luciferase reporter gene assay relative to control
T2 sequence (whole entry): T1 sequence (Q07869 whole entry)
Summary of the method: (§4)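 PPARα transactivation was measured by luciferase reporter in HepG2 cells. Activity was compared with a vehicle group, and ciprofibrate (1 µM) was the positive control.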

[5] = target: T3, Peroxisome proliferator-activated receptor alpha (Homo sapiens, UniProt Q07869); experiment: Transactivation of GAL4-fused PPARalpha ligand binding domain transfected in human HepG2 cells after 20 hrs by luciferase reporter gene assay; summary of the method: as §4
T3 sequence (Q07869 whole entry): T1 sequence (Q07869 whole entry)

[6] = target: T4, Peroxisome proliferator-activated receptor gamma (Homo sapiens, UniProt P37231); experiment: Transactivation of GAL4-fused PPARgamma ligand binding domain transfected in human HepG2 cells after 20 hrs by luciferase reporter gene assay
T4 sequence (P37231 whole entry): T1 sequence (P37231 whole entry)

[7] = target: T5, Peroxisome proliferator-activated receptor delta (Homo sapiens) (UniProt Q03181); experiment: (§5) Transactivation of GAL4-fused PPARbeta (delta) ligand binding domain transfected in human HepG2 cells after 20 hrs by luciferase reporter gene assay
T5 sequence (whole entry): T1 sequence (Q03181 whole entry)
Summary of the method: (§6)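 For PPARβ(δ), luciferase transactivation was measured in HepG2 cells against a vehicle group, with L-165041 (1 µM) as positive control. EC50 came from the dose–response, given as mean ± SD (n = 3), with a cutoff of EC50 > 50 µM for inactivity.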

[8] = target: T6, Peroxisome proliferator-activated receptor delta (Homo sapiens, UniProt Q03181); experiment: as §5; summary of the method: as §6
T6 sequence (Q03181 whole entry): T1 sequence (Q03181 whole entry)

HepG2 [9] = experiment: Cytotoxicity against human HepG2 cells assessed as cell viability at 10 uM after 24 hrs by MTS assay; conditions: hepg2, 24 h
[10] = target: T7, Peroxisome proliferator-activated receptor gamma (Homo sapiens) (UniProt P37231); experiment: Transactivation of GAL4-fused PPARgamma ligand binding domain transfected in human HepG2 cells assessed as upregulation of gene expression at 10 uM by luciferase reporter gene assay relative to control
T7 sequence (whole entry): T1 sequence (P37231 whole entry)
Summary of the method: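 In HepG2 cells, PPARγ luciferase transactivation was expressed as fold over the vehicle group. Troglitazone (1 µM) was the positive control, and significance was set against vehicle at p < 0.01.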

HepG2 [11] = experiment: as §1; summary of the method: as §2

Row | SMILES | IC50 [1] | Activity [2] | EC50 [3] | fold change (FC) [4] | EC50 [5] | EC50 [6] | Activity [7] | EC50 [8] | Activity (HepG2 [9]) | fold change (FC) [10] | inhibition (HepG2 [11])
1 | OC[C@H]1O[C@@H](Oc2ccc(CCCC[C@H](O)CCc3ccc(O[C@@H]4O[C@H](CO)[C@@H](O)[C@H](O)[C@H]4O)c(O)c3)cc2O)[C@H](O)[C@@H](O)[C@@H]1O [PLANTAGINEOSIDE B] | > 10 µM | Dose-dependent effect | 10.4 µM | 1.3 | > 50 µM | 33.1 µM | Dose-dependent effect | 13.1 µM | Non-toxic | 1.5 | 
2 | O=C(CCCCc1ccc(O[C@@H]2O[C@H](CO)[C@@H](O)[C@H](O)[C@H]2O)c(O)c1)CCc1ccc(O[C@@H]2O[C@H](CO)[C@@H](O)[C@H](O)[C@H]2O)c(O)c1 [PLANTAGINEOSIDE A] | > 10 µM | Dose-dependent effect | 7 µM | 1.4 | 47.1 µM | > 50 µM | Dose-dependent effect | 11 µM | Non-toxic |  | 
3 | OC[C@H]1O[C@@H](O[C@H](CCc2ccc(O)c(O)c2)C[C@H](O)CCc2ccc(O)c(O)c2)[C@H](O)[C@@H](O)[C@@H]1O | 9.4 µM | Dose-dependent effect | 9.9 µM | 1.3 | > 50 µM | > 50 µM | Dose-dependent effect | 23.1 µM | Non-toxic |  | Dose-dependent effect
4 | OC[C@H]1O[C@@H](O[C@@H]2C[C@H](CCc3ccc(O)c(O)c3)O[C@H](c3ccc(O)c(O)c3)C2)[C@H](O)[C@@H](O)[C@@H]1O [PLANTAGINEOSIDE C] | 8 µM | Dose-dependent effect | 5.2 µM |  | > 50 µM | > 50 µM | Dose-dependent effect | 30.1 µM | Non-toxic |  | Dose-dependent effect
5 | OC[C@H]1O[C@@H](O[C@H](CCc2ccc(O)c(O)c2)C[C@H](O)CCc2ccc(O)cc2)[C@H](O)[C@@H](O)[C@@H]1O | 0.9 µM | Dose-dependent effect | 0.3 µM | 1.4 | 42.9 µM | > 50 µM | Dose-dependent effect | 15.6 µM | Non-toxic |  | Dose-dependent effect
6 | CCCc1c(OCCCOc2ccc(OCC(=O)O)cc2)ccc(C(C)=O)c1O |  |  |  |  |  |  |  | 0.65 µM |  |  | 
7 | O=C(O)c1cc(/N=N/c2ccc(S(=O)(=O)Nc3ccccn3)cc2)ccc1O [SULFASALAZINE] | 0.9 µM |  |  |  |  |  |  |  |  |  | 
8 | OC[C@H]1O[C@@H](O[C@H](CCc2ccc(O)cc2)C[C@H](O)CCc2ccc(O)cc2)[C@H](O)[C@@H](O)[C@@H]1O | 6.2 µM | Dose-dependent effect | 1.2 µM |  | > 50 µM | > 50 µM | Dose-dependent effect | 29.3 µM | Non-toxic |  | Dose-dependent effect
